Data set [1] addresses T1, NACHT, LRR and PYD domains-containing protein 3 (Mus musculus, UniProt Q8R4B8). Briefly: Inhibition of NLRP3 in mouse J774A.1 cells assessed as reduction in LPS-stimulated IL-1beta levels pre-incubated with LPS for 4.5 hrs followed by incubation for 30 mins in presence of ATP and measured after 30 mins by ELISA. Type of data set: cell-based. On the technique in general: In an ELISA, binding on a coated surface is turned into a signal by an enzyme label.

In data set [2] the test system is Mus musculus. Kind of data set: In-vivo inhibition of NLRP3 inflammasome in C57BL/6 mouse assessed as reduction in LPS-induced IL-1beta levels at 0.5 mg/kg, ip pre-treated for 1 hr followed by LPS stimulation for 2.5 hrs by ELISA. Type of data set: functional, organism-based. The method, boiled down:
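C57BL/6 mice dosed with compound or vehicle, then 1 h later given LPS 20 mg/kg i.p. (PBS control). Serum IL-1β measured by ELISA 2.5 h after LPS.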

Data set [3] has as its target T1, NACHT, LRR and PYD domains-containing protein 3. Kind of data set: Inhibition of NLRP3 in mouse BMDM assessed as reduction in LPS-stimulated IL-1beta levels pre-incubated with LPS for 4.5 hrs followed by incubation for 30 mins in presence of ATP and measured after 30 mins by ELISA. It counts as cell-based. A digest of the protocol: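 J774A.1 cells (DMEM, 10% FBS; 1 × 10⁵/well, plated 24 h) or bone marrow derived macrophages primed with E. coli 0111:B4 LPS (final 1 µg/mL) for 4.5 h. Compound and ATP (5 mM) then added together for 30 min. Supernatant IL-1β by mouse ELISA.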

In data set [4] the target is NACHT, LRR and PYD domains-containing protein 3 (Mus musculus) (UniProt Q8R4B8). Briefly: Ratio of IC50 for LPS/ATP-induced NLRP3-mediated IL1beta release in mouse J774A.1 cells to IC50 for LPS/ATP-induced NLRP3-mediated IL1beta release in mouse BMDM. It counts as cell-based.
The test system of data set [5] is Mus musculus. Kind of data set: Cardioprotective activity in 75 mins coronary artery ligated I/R AMI ICR mouse model assessed as reduction in infract size at 30 mg/kg, po measured at 24 hrs post surgery by TTC-staining based assay. Type of data set: functional, organism-based. A digest of the protocol:
(§1)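 ICR mice (8-12 weeks) were anesthetized with pentobarbital (50-70 mg/kg) and intubated, then underwent left thoracotomy and pericardiectomy. The proximal left coronary artery was ligated for 30 min or 75 min and released. Compound or vehicle was given at 0.1 mL, with n=6 per group. At 24 h after ischemia, viable myocardium was stained with TTC to measure infarct size.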

Data set [6] deals with Mus musculus. Briefly: Cognition enhancement activity in double APP/PS1 transgenic Alzheimer's disease C57BL/6 mouse model assessed as decrease in latency to find goal platform at 100 mg/kg, ip administered as single daily dose at 5 times per week for first 1 week followed by oral administration as single daily dose at 5 times per week for next 7 weeks by Morris water maze test relative to control. It counts as functional, organism-based. A digest of the protocol: (§2)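 APP/PS1 female transgenic mice (B6C3-Tg APPswe/PSEN1dE9) and matching WT females, randomized at 7 months (WT vehicle n=4, treated n=6; Tg vehicle n=5, treated n=7). Daily i.p. (10% DMSO with PEG-100) for 5 days, then oral (2% DMSO in corn oil) once daily weekdays for 7 weeks. Afterwards tested by novel object recognition (discrimination index) and Morris water maze (4-day fixed-platform latency trials, then probe trial).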

The subject of data set [7] is Mus musculus. Kind of data set: Cognition enhancement activity in double APP/PS1 transgenic Alzheimer's disease C57BL/6 mouse model assessed as discrimination index at 100 mg/kg, ip administered as single daily dose at 5 times per week for first 1 week followed by oral administration as single daily dose at 5 times per week for next 7 weeks by novel object recognition test relative to control. Type of data set: functional. A digest of the protocol: as §2

Data set [8] relates to Mus musculus. Briefly: Cognition enhancement activity in double APP/PS1 transgenic Alzheimer's disease C57BL/6 mouse model assessed as increase in time spent in goal quadran at 100 mg/kg, ip administered as single daily dose at 5 times per week for first 1 week followed by oral administration as single daily dose at 5 times per week for next 7 weeks by Morris water maze test relative to control. Type of data set: functional, organism-based. A digest of the protocol: as §2

The test system of data set [9] is Mus musculus. Kind of data set: Effect on cognition activity in wild type C57BL/6 mouse assessed as decrease in time spent in goal quadran at 100 mg/kg, ip administered as single daily dose at 5 times per week for first 1 week followed by oral administration as single daily dose at 5 times per week for next 7 weeks by Morris water maze test relative to control. It counts as ADME, organism-based. The following applies: in vivo. A digest of the protocol: as §2

Data set [10] concerns Mus musculus. Kind of data set: Cardioprotective activity in 30 mins coronary artery ligated I/R AMI ICR mouse model assessed as reduction in infract size at 30 mg/kg, po measured at 24 hrs post surgery by TTC-staining based assay. It counts as functional, organism-based. The method, boiled down:
as §1

Data set [11] deals with Mus musculus. Kind of data set: Cardioprotective activity in 30 mins coronary artery ligated I/R AMI ICR mouse model assessed as reduction in troponin-1 levels at 30 mg/kg, po measured at 24 hrs post surgery by ELISA. Type of data set: functional, organism-based. A digest of the protocol:
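ICR mice (8-12 weeks) under pentobarbital anaesthesia, intubated; left thoracotomy, pericardiectomy, proximal left coronary artery ligated 30 min then released. Compound or matched vehicle (0.1mL), n=6 per group.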

pIC50: −log10 of the molar value. Calls of active or inactive are those of the source. No cut-off for these calls is given here.

By pIC50 is commonly meant −log10 of the IC50, conventionally taken in molar units.

T1 sequence (Q8R4B8 whole entry, the tested form may be a part): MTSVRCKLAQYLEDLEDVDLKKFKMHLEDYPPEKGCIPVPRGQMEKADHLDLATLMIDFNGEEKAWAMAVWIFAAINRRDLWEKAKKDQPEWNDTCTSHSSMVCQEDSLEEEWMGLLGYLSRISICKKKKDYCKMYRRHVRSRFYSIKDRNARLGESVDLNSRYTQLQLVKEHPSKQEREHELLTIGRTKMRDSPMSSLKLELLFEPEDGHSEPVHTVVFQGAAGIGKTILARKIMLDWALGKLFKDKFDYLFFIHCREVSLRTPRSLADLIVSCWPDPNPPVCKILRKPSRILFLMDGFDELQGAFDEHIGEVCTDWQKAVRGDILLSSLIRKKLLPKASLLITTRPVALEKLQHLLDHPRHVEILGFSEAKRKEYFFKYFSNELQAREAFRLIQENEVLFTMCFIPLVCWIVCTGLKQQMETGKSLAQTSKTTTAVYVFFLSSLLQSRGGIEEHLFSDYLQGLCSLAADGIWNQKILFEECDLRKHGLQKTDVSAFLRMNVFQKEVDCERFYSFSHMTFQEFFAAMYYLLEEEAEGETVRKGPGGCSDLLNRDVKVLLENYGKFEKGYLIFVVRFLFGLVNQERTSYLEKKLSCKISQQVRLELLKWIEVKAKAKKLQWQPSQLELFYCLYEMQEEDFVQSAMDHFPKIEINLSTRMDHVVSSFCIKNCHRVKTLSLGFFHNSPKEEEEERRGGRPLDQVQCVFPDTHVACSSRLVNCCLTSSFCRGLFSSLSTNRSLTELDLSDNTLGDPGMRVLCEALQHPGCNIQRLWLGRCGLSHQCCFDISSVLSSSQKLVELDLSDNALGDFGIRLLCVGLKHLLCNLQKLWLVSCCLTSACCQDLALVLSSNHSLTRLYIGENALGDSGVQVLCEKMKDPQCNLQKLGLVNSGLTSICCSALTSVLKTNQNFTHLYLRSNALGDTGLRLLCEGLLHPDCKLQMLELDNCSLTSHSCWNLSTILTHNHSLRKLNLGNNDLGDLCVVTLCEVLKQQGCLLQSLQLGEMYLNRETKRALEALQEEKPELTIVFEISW
Sequence of NACHT, LRR and PYD domains-containing protein 3 (Mus musculus) (Q8R4B8 whole entry, the tested form may be a part): as above

Take `CCCN(CCC)S(=O)(=O)c1ccc(CCNC(=O)c2cc(Cl)ccc2OC)cc1`: the pIC50 in data set [1] was 5.85.

For `CNS(=O)(=O)c1ccc(CCNC(=O)c2ccc(OC)c(Cl)c2)cc1`, in data set [1], the pIC50 was 4.48.

As for `CNS(=O)(=O)c1ccc(CCNC(=O)c2ccc(Cl)cc2OC)cc1`, the pIC50 in data set [1] is 4.74.

Turning to `COc1ccc(Cl)cc1C(=O)NCCc1ccc(S(=O)(=O)N2CCOCC2)cc1`, the pIC50 in [1] was 5.46.

Consider `COc1ccc(Cl)cc1C(=O)NCCc1ccc(S(=O)(=O)NCCc2ccccc2)cc1`, for which, in data set [1], the pIC50 was 6.09.

Consider `COc1ccc(CNS(=O)(=O)c2ccc(CCNC(=O)c3cc(Cl)ccc3OC)cc2)cc1`, for which, in [2], the inhibition entry is “Active”. The pIC50 is 6.38 in data set [1] and 6.44 in [3].

Turning to `CNS(=O)(=O)c1ccc(CCNC(=O)c2c(Cl)cccc2OC)cc1`, the negative-log IC50 (pIC50) in [1] was 4.35.

On to `COc1ccc(Cl)cc1C(=O)NCCc1ccc(S(=O)(=O)NCc2ccc(C(F)(F)F)cc2)cc1`, for which the pIC50 in data set [1] is 5.72.

On to `CNS(=O)(=O)c1ccc(CCCCNC(=O)c2cc(Cl)ccc2OC)cc1`, for which the pIC50 in [1] was 5.76.

Regarding `COc1ccc(Cl)cc1C(=O)NCCc1ccc(S(=O)(=O)NCc2ccc(Cl)cc2)cc1`, in [1], the pIC50 is 5.82.

For `CNS(=O)(=O)c1ccc(CCNC(=O)c2ccccc2OC)cc1`, the pIC50 in data set [1] was 4.77.

Turning to `CCN(CC)S(=O)(=O)c1ccc(CCNC(=O)c2cc(Cl)ccc2OC)cc1`, the pIC50 in [1] is 5.70.

`COc1ccc(Cl)cc1C(=O)NCCc1ccc(S(=O)(=O)Nc2ccccc2)cc1`: the pIC50 in [1] was 5.68.

Take `CNS(=O)(=O)c1ccc(CCNC(=O)c2cc(Cl)cc(OC)c2)cc1`: the pIC50 in data set [1] is 5.23.

For the molecule `COc1ccc(Cl)cc1C(=O)NCCc1ccc(S(=O)(=O)NCc2ccccc2)cc1`, the pIC50 in data set [1] was 5.88.

For the molecule `COc1ccc(Cl)cc1C(=O)NCCc1ccc(S(=O)(=O)N2CCCCC2)cc1`, the pIC50 in data set [1] was 5.30.

As to `CCCCN(CCCC)S(=O)(=O)c1ccc(CCNC(=O)c2cc(Cl)ccc2OC)cc1`, the inhibition entry in [2] is “Active”. The Ratio IC50 in [4] was determined as 4. For the same molecule, the pIC50 in data set [1] is 6.26; in data set [3] it was 6.92.

As to `COc1ccc(Cl)cc1C(=O)NCCc1ccc(S(=O)(=O)N2CCC2)cc1`, the pIC50 in data set [1] is 5.78.

On to `COc1ccc(Cl)cc1C(=O)NCCc1ccc(S(=O)(=O)N2CCCC2)cc1`, for which the pIC50 in [1] is 5.45.

Regarding `CNS(=O)(=O)c1ccc(CCNC(=O)c2cccc(Cl)c2)cc1`, the pIC50 in data set [1] was 4.87.

Consider `COc1ccc(Cl)cc1C(=O)NCCc1ccc(S(=O)(=O)NCc2ccc(O)cc2)cc1`, for which the pIC50 in data set [1] was 6.20.

Consider `COc1ccc(Cl)cc1C(=O)NCCc1ccc(S(=O)(=O)N2CCNCC2)cc1`, for which, in [1], the pIC50 is 5.47.

With `CNS(=O)(=O)c1ccc(CCNC(=O)c2cc(Cl)ccc2OC)cc1`, the result in data set [5], in data set [6], in [8], in [10] and in data set [11] was Active. The Activity in data set [7] is listed as below 50%; in data set [9] it was “Non-Toxic”.

Turning to `CNS(=O)(=O)c1ccc(CCCNC(=O)c2cc(Cl)ccc2OC)cc1`, in [1], the pIC50 is 5.69.

For `CCCNS(=O)(=O)c1ccc(CCNC(=O)c2cc(Cl)ccc2OC)cc1`, the pIC50 in data set [1] was 5.79.

Take `CNS(=O)(=O)c1ccc(CCNC(=O)c2ccccc2)cc1`: in [1], the pIC50 is 3.83.

Consider `CNS(=O)(=O)c1ccc(CCNC(=O)c2cc(Cl)ccc2O)cc1`, for which the pIC50 in [1] was 4.98.

In the case of `CCCCNS(=O)(=O)c1ccc(CCNC(=O)c2cc(Cl)ccc2OC)cc1`, the pIC50 in data set [1] was 6.01.

Consider `CNS(=O)(=O)c1ccc(CCNC(=O)c2cccc(Cl)c2OC)cc1`, for which the pIC50 in [1] is 4.50.

Source of the values: ChEMBL document CHEMBL4251750, “Structural Insights of Benzenesulfonamide Analogues as NLRP3 Inflammasome Inhibitors: Design, Synthesis, and Biological Characterization” (J Med Chem, 2018).
